Converted amounts (≈) assume the structure as drawn.

As a reminder, the thermodynamic solubility is solubility found after equilibrating the solid with the medium. As usually defined, the chromatographic logD is lipophilicity estimated from chromatographic retention. In general, bioavailability refers to dose-corrected exposure relative to a reference, in per cent. High values mean good availability, low ones poor availability. Usually half-life stands for how long it takes for the measured level to halve. Read a high half-life as slow decline. The term clearance denotes a measure of how efficiently the substance is removed, as volume per time. High values mean efficient removal, low ones inefficient removal. The IC50 is the midpoint of a concentration-inhibition curve. One may read the pKa as the pH at which an ionisable group is half protonated. A high value points to a group that holds its proton tightly. As usually defined, the Vdss is the apparent volume that relates the amount in the body to the concentration in plasma or blood. A higher Vdss goes with wide distribution into tissue.

A short description of data set [1]: Equilibrium solubility of the compound in fasted-state simulated intestinal fluid at pH 6.5 after 24 hrs by HPLC analysis. In kind it is physicochemical. The procedure, abridged: (§1)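 Solid compound was equilibrated 24 h in the stated medium: water, SGF pH 1.6, FeSSIF pH 6.5, FaSSIF pH 6.5 or saline. Dissolved compound was quantified by HPLC.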
The nature of data set [2]: Equilibrium solubility of the compound in fed-state simulated intestinal fluid at pH 6.5 after 24 hrs by HPLC analysis. In kind it is physicochemical. The procedure, abridged:
as §1

Data set [3] can be described thus: Lipophilicity, log D of the compound by chromatographic analysis. Format: physicochemical. The procedure, abridged: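 Chromatographic log D measured at pH 7.4.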
The target in data set [4] is T1, C-C chemokine receptor type 4 (Homo sapiens, UniProt P51679).
T1 sequence (P51679 whole entry): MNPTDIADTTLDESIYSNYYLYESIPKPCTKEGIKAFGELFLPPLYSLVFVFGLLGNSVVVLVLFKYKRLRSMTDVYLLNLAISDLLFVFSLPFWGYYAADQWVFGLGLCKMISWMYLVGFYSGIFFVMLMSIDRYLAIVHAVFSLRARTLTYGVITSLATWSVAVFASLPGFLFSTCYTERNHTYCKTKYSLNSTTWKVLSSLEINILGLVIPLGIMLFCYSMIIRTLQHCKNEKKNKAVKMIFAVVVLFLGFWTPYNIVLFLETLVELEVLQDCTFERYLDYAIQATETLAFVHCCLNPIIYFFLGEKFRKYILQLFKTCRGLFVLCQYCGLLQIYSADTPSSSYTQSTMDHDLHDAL
The data set can be described thus: Antagonist activity at CCR4 receptor in human whole blood assessed as F-actin polymerization after 30 mins by FACS-based flow cytometric analysis. The following applies: read-out: pA2 (converted). For orientation: In flow cytometry, cells or beads pass a laser one at a time.

Data set [5] can be described thus: Oral bioavailability in CD rat at 1 mg/kg. Format: ADME, organism-based. The following applies: in vivo. The method, boiled down: (§2)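 CD rat pharmacokinetics, with compounds given as solutions in DMSO–PEG200–H₂O (5:45:50); one analogue used a 10:40:50 ratio.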
A short description of data set [6]: in vivo. The note with it: CD, rat, iv, 1 mg/kg.
A short description of data set [7]: Equilibrium solubility of the compound in water after 24 hrs by HPLC analysis. Format: physicochemical. The procedure, abridged: as §1
Data set [8] in a line: in vivo. The note with it: CD, rat, iv, 1 mg/kg. The source holds these as a separate data set.
In data set [9] the target is T1, C-C chemokine receptor type 4. Briefly: Antagonist activity at human recombinant CCR4 receptor expressed in CHO cell membranes by [35S]GTPgammaS binding assay. Format: functional. Background: GTPγS resists hydrolysis and so accumulates on activated G proteins.
Data set [10] can be described thus: Volume of distribution at steady state in CD rat at 1 mg/kg, iv and 1 mg/kg, po. In kind it is ADME, organism-based. The note with it: in vivo, read-out: Vdss. The procedure, abridged:
as §2

Data set [11] in a line: Kinetic solubility of the compound by chemiluminescent nitrogen detection assay. Format: physicochemical. The following applies: read-out: Kinetic_solubility.
Data set [12] can be described thus: Equilibrium solubility of the compound in simulated gastric fluid at pH 1.6 after 24 hrs by HPLC analysis. Format: physicochemical. The method, boiled down:
as §1

Data set [13] in a line: (§3) Volume of distribution at steady state in Beagle dog at 0.5 mg/kg, iv. Format: ADME, organism-based, Canis lupus familiaris. Set-up: dose 0.5 mg/kg, route intravenous. The note with it: beagle, in vivo, read-out: Vdss.
A short description of data set [14]: Oral bioavailability in Beagle dog at 1 mg/kg. Format: ADME, organism-based, Canis lupus familiaris. The note with it: in vivo.
The nature of data set [15]: Dissociation constant, pKa of the compound. In kind it is physicochemical.
Data set [16] can be described thus: Plasma protein binding in human by equilibrium dialysis technique. In kind it is ADME, cell-free. The note with it: read-out: PPB (converted). The procedure, abridged: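 Rapid equilibrium dialysis in CD rat, beagle dog or human plasma, with compound at a nominal 1 μg/mL; n = 3.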
In general terms: In equilibrium dialysis only unbound substance equilibrates across the membrane.

The nature of data set [17]: in vivo. The note with it: beagle, dog, iv, 0.5 mg/kg.
Data set [18] in a line: in vivo. The note with it: beagle, dog, iv, 0.5 mg/kg. The source holds these as a separate data set.
The test system of data set [19] is Canis familiaris. Described as §3. The arrangement: dose 0.5 mg/kg, route intravenous. The note with it: in vivo. Format: ADME, organism-based, Canis lupus familiaris.
Data set [20] is filed under the species Canis familiaris. The note with it: dog, in vivo, iv, 0.5 mg/kg.

On to `COc1cc(F)cc2c1c(NS(=O)(=O)c1ccc(Cl)s1)nn2Cc1cccc(CNC(=O)C(C)(C)O)c1`, for which the thermodynamic solubility at 24 h in data set [1] is 36 µg/mL (≈ 63.5 µM); in [2] it was 33 µg/mL (≈ 58.2 µM); in data set [7] it was 32 µg/mL (≈ 56.4 µM); in [12], 1 µg/mL (≈ 1.76 µM). Moreover, in [3], the chromatographic logD came to 4.2. For the same molecule, in data set [4], the Kb was 631 nM. Further, the bioavailability in data set [5] worked out at 90%. For the same molecule, the half-life in data set [6] was 1.8 h. This molecule also gave a clearance in data set [8] of 19 mL/min/kg. Besides, the half-maximal inhibitory concentration (IC50) in [9] is 15.8 nM. In addition, in data set [10], the Vd came out at 1.5 L/kg. For the same molecule, in [11], the solubility kinetic was at least 198 µg/mL.

In [3], `COc1cccc2c1c(NS(=O)(=O)c1ccc(Cl)s1)nn2Cc1cccc(CNC(C)=O)c1` returned a chromatographic logD of 4.1. The Vd in data set [13] came out at 3.2 L/kg. The bioavailability in data set [14] amounted to 49%. Moreover, the pKa in [15] came out at 6.6. Besides, in [11], the solubility kinetic is at least 124 µg/mL. Besides, the fraction unbound in data set [16] is 0.005.

In data set [3], `CN[C@H](C)C(=O)NCc1cccc(Cn2nc(NS(=O)(=O)c3ccc(Cl)s3)c3c(OC)cccc32)c1` gave a chromatographic logD of 3.1. Further, the figures for the Vd in [13] and in data set [10] were 6 L/kg and 0.79 L/kg, respectively. In addition, the Kb in [4] was 200 nM. The bioavailability in [5] is 19%; in data set [14], 81%. For the same molecule, the half-life in [17] is 5.9 h; in data set [6], 0.8 h. In addition, the clearance in [8] and in data set [18] was 17 mL/min/kg in each case. Besides, the 50% inhibitory concentration (IC50) in data set [9] is 15.8 nM. Moreover, the solubility kinetic in [11] was 191 µg/mL (≈ 348 µM). Further, the fraction unbound in data set [16] was 0.054.

On to `COc1cccc2c1c(NS(=O)(=O)c1ccc(Cl)s1)nn2Cc1cccc(CNC(=O)[C@@H]2COCCN2)c1`, for which the chromatographic logD in [3] was 3.9. Further, the results for the Vd in [13] and in data set [10] were 3 L/kg and 0.78 L/kg, respectively. For the same molecule, the Kb in [4] is 79.4 nM. Besides, the values for the bioavailability in data set [5] and in data set [14] were 32% and 39%, respectively. Further, the half-life was 2.6 h in data set [17] and 1.2 h in data set [6]. Further, the figures for the clearance in [8] and in data set [18] were 18 mL/min/kg and 41 mL/min/kg, respectively. Further, the IC50 in data set [9] was 15.8 nM. Besides, in [11], the solubility kinetic is at least 212 µg/mL. Besides, the fraction unbound in data set [16] is 0.018.

`COc1cccc2c1c(NS(=O)(=O)c1ccc(Cl)s1)nn2Cc1cccc(CNC(=O)[C@@H]2CCCCN2)c1`: the chromatographic logD in data set [3] was found to be 3.3. Also, in [19], the volume of distribution (Vdss) stood at 11 L/kg. Moreover, in [4], the Kb is 126 nM. The molecule also gave a bioavailability in [5] below 1%. In [6], the half-life is 3 h. Moreover, the clearance in data set [8] turned out to be 29 mL/min/kg. For the same molecule, in [9], the IC50 was 15.8 nM. In [20], this molecule returned a t1/2 of 0.95 h. Further, in [10], the Vd was 2.6 L/kg. For the same molecule, the solubility kinetic in data set [11] was at least 220 µg/mL. Also, the fraction unbound in data set [16] was 0.078.

`COc1cccc2c1c(NS(=O)(=O)c1ccc(Cl)s1)nn2Cc1cccc(CNC(=O)C2COCCN2C)c1` (single isomer, unassigned; isomer B) returned a chromatographic logD in data set [3] of 4.4. Besides, the Vd is 5.7 L/kg in [13] and 1 L/kg in [10]. Also, the Kb in data set [4] was 251 nM. The molecule further came in with a bioavailability in data set [5] of 68%. For the same molecule, the values for the half-life in data set [17] and in [6] were 2.6 h and 1.3 h, respectively. Moreover, the clearance in data set [8] was 24 mL/min/kg; in data set [18], 22 mL/min/kg. The half-maximal inhibitory concentration (IC50) in data set [9] is 6.31 nM. Moreover, in [11], the solubility kinetic is at least 180 µg/mL. The fraction unbound in [16] is 0.014.
